{"source": "ChEMBL document CHEMBL4706541", "about": "“Design and synthesis of 1H-indazole-3-carboxamide derivatives as potent and selective PAK1 inhibitors with anti-tumour migration and invasion activities” (Eur J Med Chem, 2020)", "key": {"[1]": {"target": "Mitogen-activated protein kinase kinase kinase kinase 1 (Homo sapiens) (UniProt Q92918)", "experiment": "Inhibition of MAP4K1 (unknown origin) assessed as residual activity at 0.1 uM preincubated for 20 min followed by [gamma33P]ATP addition and measured after 120 mins by Hotspot assay relative to control", "conditions": "time 140.0 min", "method_in_brief": "(§1)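 Radiometric HotSpot kinase assay. Kinase and substrate are combined in 20 mM Hepes pH 7.5, 10 mM MgCl2, 1 mM EGTA, 0.02% Brij35, 0.02 mg/mL BSA, 0.1 mM Na3VO4, 2 mM DTT and 1% DMSO. Compound is added and preincubated 20 min at room temperature. The reaction starts with ATP plus 33P-ATP at 10 µM final and runs 120 min at 25 °C. Filter-binding read-out, given as % activity remaining versus DMSO.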"}, "[2]": {"target": "Mast/stem cell growth factor receptor Kit (Homo sapiens) (UniProt P10721)", "sequence (P10721 whole entry)": "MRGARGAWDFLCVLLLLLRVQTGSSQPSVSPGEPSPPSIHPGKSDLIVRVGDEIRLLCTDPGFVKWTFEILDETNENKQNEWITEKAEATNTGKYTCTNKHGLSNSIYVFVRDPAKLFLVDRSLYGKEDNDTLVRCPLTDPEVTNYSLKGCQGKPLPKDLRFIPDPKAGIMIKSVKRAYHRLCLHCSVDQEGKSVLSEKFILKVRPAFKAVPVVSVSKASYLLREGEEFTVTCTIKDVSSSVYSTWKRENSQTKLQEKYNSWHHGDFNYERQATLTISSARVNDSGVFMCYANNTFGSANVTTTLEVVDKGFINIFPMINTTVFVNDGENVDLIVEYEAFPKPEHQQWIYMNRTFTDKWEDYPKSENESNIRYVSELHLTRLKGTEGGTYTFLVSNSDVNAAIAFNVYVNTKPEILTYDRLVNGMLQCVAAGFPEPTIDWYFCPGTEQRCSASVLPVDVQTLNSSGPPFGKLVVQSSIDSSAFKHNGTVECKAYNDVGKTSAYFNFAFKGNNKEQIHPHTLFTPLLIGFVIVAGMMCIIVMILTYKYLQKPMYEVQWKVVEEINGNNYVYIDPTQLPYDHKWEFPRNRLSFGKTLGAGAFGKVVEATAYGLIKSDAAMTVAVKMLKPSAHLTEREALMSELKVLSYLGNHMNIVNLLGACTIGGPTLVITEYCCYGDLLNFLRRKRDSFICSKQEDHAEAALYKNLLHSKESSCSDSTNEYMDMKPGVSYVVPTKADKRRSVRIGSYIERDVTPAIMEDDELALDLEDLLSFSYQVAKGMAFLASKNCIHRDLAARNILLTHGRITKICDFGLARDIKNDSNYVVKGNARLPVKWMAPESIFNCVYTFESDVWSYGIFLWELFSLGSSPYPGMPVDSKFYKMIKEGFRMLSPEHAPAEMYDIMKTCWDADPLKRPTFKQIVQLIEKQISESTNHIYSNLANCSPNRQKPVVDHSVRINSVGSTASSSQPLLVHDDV", "experiment": "Inhibition of c-Kit (unknown origin) assessed as residual activity at 0.1 uM preincubated for 20 min followed by [gamma33P]ATP addition and measured after 120 mins by Hotspot assay relative to control", "conditions": "time 140.0 min", "method_in_brief": "as §1"}, "[3]": {"target": "Serine/threonine-protein kinase PAK 2 (Homo sapiens) (UniProt Q13177)", "experiment": "(§2) Inhibtion of recombinant human N-terminal GST/His6-tagged PAK2 (D3 to R524 residues) expressed in sf9 insect cells assessed as residual activity at 0.1 uM using RRRLSFAEPG as substrate preincubated for 20 min followed by [gamma33P]ATP addition and measured after 120 mins by Hotspot assay relative to control", "conditions": "time 140.0 min", "method_in_brief": "as §1"}, "[4]": {"target": "Mitogen-activated protein kinase 8 (Homo sapiens) (UniProt P45983)", "experiment": "Inhibition of JNK1 (unknown origin) assessed as residual activity at 0.1 uM preincubated for 20 min followed by [gamma33P]ATP addition and measured after 120 mins by Hotspot assay relative to control", "conditions": "time 140.0 min", "method_in_brief": "as §1"}, "[5]": {"target": "LIM domain kinase 1 (Homo sapiens) (UniProt P53667)", "experiment": "Inhibition of LIMK1 (unknown origin) assessed as residual activity at 0.1 uM preincubated for 20 min followed by [gamma33P]ATP addition and measured after 120 mins by Hotspot assay relative to control", "conditions": "time 140.0 min", "method_in_brief": "as §1"}, "[6]": {"target": "Serine/threonine-protein kinase 24 (Homo sapiens) (UniProt Q9Y6E0)", "experiment": "Inhibition of STK24 (unknown origin) assessed as residual activity at 0.1 uM preincubated for 20 min followed by [gamma33P]ATP addition and measured after 120 mins by Hotspot assay relative to control", "conditions": "time 140.0 min", "method_in_brief": "as §1"}, "[7]": {"target": "Tyrosine-protein kinase ABL1 (Homo sapiens) (UniProt P00519)", "experiment": "Inhibition of ABL1 (unknown origin) assessed as residual activity at 0.1 uM preincubated for 20 min followed by [gamma33P]ATP addition and measured after 120 mins by Hotspot assay relative to control", "conditions": "time 140.0 min", "method_in_brief": "as §1"}, "[8]": {"target": "Aurora kinase A (Homo sapiens) (UniProt O14965)", "sequence (O14965 whole entry)": "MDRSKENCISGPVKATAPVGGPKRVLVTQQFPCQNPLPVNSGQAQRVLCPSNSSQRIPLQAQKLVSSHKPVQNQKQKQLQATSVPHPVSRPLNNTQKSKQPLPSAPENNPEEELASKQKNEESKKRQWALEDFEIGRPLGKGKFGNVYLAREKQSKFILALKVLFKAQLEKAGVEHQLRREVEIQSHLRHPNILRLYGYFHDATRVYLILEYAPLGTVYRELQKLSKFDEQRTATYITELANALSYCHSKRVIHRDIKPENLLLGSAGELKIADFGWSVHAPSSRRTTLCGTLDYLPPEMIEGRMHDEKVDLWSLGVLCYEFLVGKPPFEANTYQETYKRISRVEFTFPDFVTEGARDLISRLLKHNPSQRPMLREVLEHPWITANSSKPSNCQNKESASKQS", "experiment": "Inhibition of AuroraA (unknown origin) assessed as residual activity at 0.1 uM preincubated for 20 min followed by [gamma33P]ATP addition and measured after 120 mins by Hotspot assay relative to control", "conditions": "time 140.0 min", "method_in_brief": "as §1"}, "[9]": {"target": "Epidermal growth factor receptor (Homo sapiens) (UniProt P00533)", "sequence (P00533 whole entry)": "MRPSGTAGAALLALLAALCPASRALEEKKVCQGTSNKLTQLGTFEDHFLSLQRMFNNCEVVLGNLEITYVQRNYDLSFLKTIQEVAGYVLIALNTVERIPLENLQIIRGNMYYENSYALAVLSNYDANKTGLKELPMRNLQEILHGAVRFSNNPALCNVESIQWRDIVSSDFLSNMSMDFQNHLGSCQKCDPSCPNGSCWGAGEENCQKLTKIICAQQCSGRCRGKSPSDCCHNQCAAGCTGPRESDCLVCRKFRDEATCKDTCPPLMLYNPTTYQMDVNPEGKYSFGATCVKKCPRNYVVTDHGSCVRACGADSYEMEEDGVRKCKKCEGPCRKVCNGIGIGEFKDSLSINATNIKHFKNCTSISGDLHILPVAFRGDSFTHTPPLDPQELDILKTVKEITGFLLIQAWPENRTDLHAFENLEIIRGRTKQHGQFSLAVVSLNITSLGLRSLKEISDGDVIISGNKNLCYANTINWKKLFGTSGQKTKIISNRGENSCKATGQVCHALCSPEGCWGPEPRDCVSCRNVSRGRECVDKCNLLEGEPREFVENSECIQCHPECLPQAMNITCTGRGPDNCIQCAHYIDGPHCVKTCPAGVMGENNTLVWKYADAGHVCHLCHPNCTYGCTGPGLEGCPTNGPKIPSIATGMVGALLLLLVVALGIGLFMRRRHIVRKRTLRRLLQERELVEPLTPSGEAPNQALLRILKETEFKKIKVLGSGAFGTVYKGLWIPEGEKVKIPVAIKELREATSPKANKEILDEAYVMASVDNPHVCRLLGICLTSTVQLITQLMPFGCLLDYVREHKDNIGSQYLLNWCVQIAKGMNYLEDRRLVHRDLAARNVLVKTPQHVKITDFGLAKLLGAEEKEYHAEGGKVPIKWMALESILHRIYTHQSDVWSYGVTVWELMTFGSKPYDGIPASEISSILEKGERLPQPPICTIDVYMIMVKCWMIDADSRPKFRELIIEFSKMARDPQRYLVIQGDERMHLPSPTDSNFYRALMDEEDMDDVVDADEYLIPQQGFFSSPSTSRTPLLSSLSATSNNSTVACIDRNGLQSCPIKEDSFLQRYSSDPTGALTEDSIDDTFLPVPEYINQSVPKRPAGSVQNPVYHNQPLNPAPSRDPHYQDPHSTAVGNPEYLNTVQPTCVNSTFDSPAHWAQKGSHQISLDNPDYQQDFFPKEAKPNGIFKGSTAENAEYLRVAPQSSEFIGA", "experiment": "Inhibition of EGFR (unknown origin) assessed as residual activity at 0.1 uM preincubated for 20 min followed by [gamma33P]ATP addition and measured after 120 mins by Hotspot assay relative to control", "conditions": "time 140.0 min", "method_in_brief": "as §1"}, "[10]": {"target": "Mitogen-activated protein kinase 3 (Homo sapiens) (UniProt P27361)", "experiment": "Inhibition of ERK1 (unknown origin) assessed as residual activity at 0.1 uM preincubated for 20 min followed by [gamma33P]ATP addition and measured after 120 mins by Hotspot assay relative to control", "conditions": "time 140.0 min", "method_in_brief": "as §1"}, "[11]": {"target": "Dual specificity mitogen-activated protein kinase kinase 1 (Homo sapiens) (UniProt Q02750)", "experiment": "Inhibition of MEK1 (unknown origin) assessed as residual activity at 0.1 uM preincubated for 20 min followed by [gamma33P]ATP addition and measured after 120 mins by Hotspot assay relative to control", "conditions": "time 140.0 min", "method_in_brief": "as §1"}, "[12]": {"target": "T1, Serine/threonine-protein kinase PAK 1 (Homo sapiens, UniProt Q13153)", "T1 sequence (Q13153 whole entry, the tested form may be a part)": "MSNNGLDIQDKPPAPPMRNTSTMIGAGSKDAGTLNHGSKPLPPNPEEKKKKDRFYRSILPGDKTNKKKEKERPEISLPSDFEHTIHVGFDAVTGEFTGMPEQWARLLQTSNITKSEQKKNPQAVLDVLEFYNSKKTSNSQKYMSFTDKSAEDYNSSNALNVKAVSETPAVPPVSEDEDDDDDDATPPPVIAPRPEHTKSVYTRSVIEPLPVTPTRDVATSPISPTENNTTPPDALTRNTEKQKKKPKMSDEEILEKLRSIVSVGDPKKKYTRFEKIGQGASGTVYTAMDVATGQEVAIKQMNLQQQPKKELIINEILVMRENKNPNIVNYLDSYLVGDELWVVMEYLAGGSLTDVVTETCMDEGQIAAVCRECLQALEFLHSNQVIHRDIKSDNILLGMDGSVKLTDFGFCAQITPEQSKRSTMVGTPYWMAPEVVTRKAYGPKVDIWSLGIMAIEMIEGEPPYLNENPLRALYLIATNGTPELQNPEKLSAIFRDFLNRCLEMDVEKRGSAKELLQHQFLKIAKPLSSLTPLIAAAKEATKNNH", "experiment": "as §2, with “Inhibition” for “Inhibtion”, “of full length” for “of”, “PAK1” for “PAK2 (D3 to R524 residues)”, “tetra LRRWSLG” for “RRRLSFAEPG”", "conditions": "time 140.0 min", "method_in_brief": "as §1"}, "[13]": {"target": "Serine/threonine-protein kinase PAK 5 (Homo sapiens) (UniProt Q9P286)", "experiment": "Inhibtion of recombinant human PAK5 expressed in baculovirus infected sf9 insect cells assessed as residual activity at 0.1 uM using RRRLSFAEPG as substrate preincubated for 20 min followed by [gamma33P]ATP addition and measured after 120 mins by Hotspot assay relative to control", "conditions": "time 140.0 min", "method_in_brief": "as §1"}, "[14]": {"target": "T1, Serine/threonine-protein kinase PAK 1", "experiment": "Inhibition of PAK1 phosphorylation at ser144 residue in human MDA-MB-231 cells after 1 to 24 hrs by Western blot analysis", "format": "cell-based", "conditions": "dose 2.5-20 µM, time 1-24 hrs", "method_in_brief": "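Whole-cell extracts made from 1×10^6 treated cells in RIPA buffer (50 mM Tris/HCl pH 7.4, 150 mM NaCl, 1% NP-40, 0.25% deoxycholate, 1 mM EDTA, protease inhibitors). Proteins separated by SDS-PAGE, blotted to PVDF and blocked in 5% milk in TBS-T. Membranes probed for PAK1, phospho-PAK1 Ser144, Snail and actin, with β-actin as loading control. ECL detection.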"}, "[15]": {"target": "Voltage-gated inwardly rectifying potassium channel KCNH2 (Homo sapiens, UniProt Q12809)", "sequence (Q12809 whole entry)": "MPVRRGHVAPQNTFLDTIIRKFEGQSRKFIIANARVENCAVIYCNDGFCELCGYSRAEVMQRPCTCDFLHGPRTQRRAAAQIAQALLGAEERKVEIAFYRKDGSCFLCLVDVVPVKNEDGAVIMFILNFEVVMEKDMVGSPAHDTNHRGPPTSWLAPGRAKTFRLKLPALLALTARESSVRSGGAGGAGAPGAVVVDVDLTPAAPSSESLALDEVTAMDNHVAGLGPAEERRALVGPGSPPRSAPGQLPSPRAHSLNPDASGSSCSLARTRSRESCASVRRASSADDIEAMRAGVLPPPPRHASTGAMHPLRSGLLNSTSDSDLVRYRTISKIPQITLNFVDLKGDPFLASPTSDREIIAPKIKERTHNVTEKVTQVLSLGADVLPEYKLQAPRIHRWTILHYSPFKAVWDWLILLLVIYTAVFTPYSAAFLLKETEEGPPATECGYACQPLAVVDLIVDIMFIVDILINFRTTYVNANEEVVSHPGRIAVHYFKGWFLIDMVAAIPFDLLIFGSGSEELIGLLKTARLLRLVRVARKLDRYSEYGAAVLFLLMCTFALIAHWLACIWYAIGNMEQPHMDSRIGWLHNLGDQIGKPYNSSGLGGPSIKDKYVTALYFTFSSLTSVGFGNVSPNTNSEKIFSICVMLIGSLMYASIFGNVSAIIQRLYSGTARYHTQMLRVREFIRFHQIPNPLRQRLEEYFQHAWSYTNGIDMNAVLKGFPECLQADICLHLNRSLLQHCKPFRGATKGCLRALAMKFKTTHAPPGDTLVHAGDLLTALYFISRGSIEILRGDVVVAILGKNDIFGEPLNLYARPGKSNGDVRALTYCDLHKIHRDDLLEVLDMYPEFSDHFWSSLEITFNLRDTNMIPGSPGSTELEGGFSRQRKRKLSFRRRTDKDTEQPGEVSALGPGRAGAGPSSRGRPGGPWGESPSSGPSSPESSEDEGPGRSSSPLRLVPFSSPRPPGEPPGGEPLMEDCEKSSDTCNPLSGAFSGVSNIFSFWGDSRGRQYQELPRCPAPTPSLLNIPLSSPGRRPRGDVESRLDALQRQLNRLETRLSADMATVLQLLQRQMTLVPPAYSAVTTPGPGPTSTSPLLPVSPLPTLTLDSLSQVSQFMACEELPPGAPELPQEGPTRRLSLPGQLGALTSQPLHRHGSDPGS", "experiment": "Inhibition of human ERG"}, "[16]": {"tested_on": "MDA-MB-231", "experiment": "Antiproliferative activity against human MDA-MB-231 cells assessed as growth inhibition at 1 uM after 72 hrs by Cell Titer-Glo assay relative to control", "format": "functional", "conditions": "read-out: GI", "method_in_brief": "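Cells kept at 37 °C in 5% CO2 and plated at 4000 per well. Treated with compound for 72 h. Viability read by CellTiter-Glo luminescence. Each compound run in duplicate, data as means ± SD.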"}, "[17]": {"target": "RAC-alpha serine/threonine-protein kinase (Homo sapiens) (UniProt P31749)", "sequence (P31749 whole entry)": "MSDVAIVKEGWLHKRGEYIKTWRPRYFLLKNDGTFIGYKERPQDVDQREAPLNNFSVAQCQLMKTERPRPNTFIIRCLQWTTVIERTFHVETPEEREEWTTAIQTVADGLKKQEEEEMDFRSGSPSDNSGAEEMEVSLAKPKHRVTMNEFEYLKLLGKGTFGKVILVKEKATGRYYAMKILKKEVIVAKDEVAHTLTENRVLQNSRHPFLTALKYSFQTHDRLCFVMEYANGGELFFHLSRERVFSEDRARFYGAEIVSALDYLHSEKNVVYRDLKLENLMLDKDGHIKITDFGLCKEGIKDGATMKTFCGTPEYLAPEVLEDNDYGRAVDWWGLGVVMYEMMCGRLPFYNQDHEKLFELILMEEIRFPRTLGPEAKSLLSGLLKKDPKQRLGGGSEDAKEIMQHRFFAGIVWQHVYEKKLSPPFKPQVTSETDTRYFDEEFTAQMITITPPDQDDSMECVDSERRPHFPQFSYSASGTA", "experiment": "Inhibition of AKT1 (unknown origin) assessed as residual activity at 0.1 uM preincubated for 20 min followed by [gamma33P]ATP addition and measured after 120 mins by Hotspot assay relative to control", "conditions": "time 140.0 min", "method_in_brief": "as §1"}}, "data": [{"smiles": "Cc1cccn(-c2ccc(-c3ccc4c(C(=O)NCc5ccncc5)n[nH]c4c3)c(Cl)c2)c1=O", "values": [{"measurement": "Activity", "setting": "[1]", "value": 89.6, "unit": "%"}, {"measurement": "Activity", "setting": "[2]", "value": 99.2, "unit": "%"}, {"measurement": "Activity", "setting": "[3]", "value": 28, "unit": "%"}, {"measurement": "Activity", "setting": "[4]", "value": 72.8, "unit": "%"}, {"measurement": "Activity", "setting": "[5]", "value": 115, "unit": "%"}, {"measurement": "Activity", "setting": "[6]", "value": 64, "unit": "%"}, {"measurement": "Activity", "setting": "[7]", "value": 106, "unit": "%"}, {"measurement": "Activity", "setting": "[8]", "value": 87.8, "unit": "%"}, {"measurement": "Activity", "setting": "[9]", "value": 89.3, "unit": "%"}, {"measurement": "Activity", "setting": "[10]", "value": 99, "unit": "%"}, {"measurement": "Activity", "setting": "[11]", "value": 84.4, "unit": "%"}, {"measurement": "Activity", "setting": "[12]", "value": 27.6, "unit": "%"}, {"measurement": "Activity", "setting": "[13]", "value": 116, "unit": "%"}, {"measurement": "inhibition", "setting": "[14]", "value": "Dose-dependent effect"}, {"measurement": "IC50", "setting": "[15]", "value": 16, "unit": "µM"}, {"measurement": "inhibition of growth at 1 µM", "setting": "[16]", "value": 6.31, "unit": "%"}, {"measurement": "Activity", "setting": "[17]", "value": 98.8, "unit": "%"}]}]}
